≈ marks a conversion by molar mass, not a printed value.
Columns and labels:
[1] = test system: Mycobacterium tuberculosis; assay: Antitubercular activity against dormant stage of Mycobacterium tuberculosis H37Ra ATCC 25177 assessed as growth inhibition at 30 ug/ml after 12 days by XRMA relative to control; assay type: functional; conditions: H37Ra ATCC 25177, 288 h
[2] = test system: Mycobacterium tuberculosis; assay: Antitubercular activity against dormant stage of Mycobacterium tuberculosis H37Ra ATCC 25177 infected in human THP1 cells by nitrate reductase assay; assay type: functional, organism-based; conditions: for MIC90: H37Ra ATCC 25177; for IC50: H37Ra ATCC 25177, THP-1
[3] = test system: Mycobacterium tuberculosis; assay: Antitubercular activity against dormant stage of Mycobacterium tuberculosis H37Ra ATCC 25177 by two fold dilution technique; assay type: functional
Summary of the method: (§1)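 MIC against dormant-stage bacilli, read out by XTT reduction menadione assay (XRMA), with rifampicin MIC determined the same way as reference.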

[4] = (§2) Growth inhibition of human PANC1 cells by MTT assay; assay type: cell-based, PANC-1; conditions: PANC-1 cells
Summary of the method: (§3)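 Human cancer cell lines were exposed in vitro to a range of compound concentrations. Viability was read by MTT colorimetric assay, and GI50 and GI90 were derived from the concentration series.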

[5] = test system: PANC-1; assay: as §2; assay type: cell-based; conditions: panc-1; summary of the method: as §3
[6] = test system: Mycobacterium tuberculosis; assay: Antitubercular activity against dormant stage of Mycobacterium tuberculosis H37Ra ATCC 25177 assessed as growth inhibition at 3 ug/ml after 12 days by XRMA relative to control; assay type: functional; conditions: H37Ra ATCC 25177, 288 h
[7] = test system: THP-1; assay: Cytotoxicity against human THP1 cells at 3 ug/ml; assay type: cell-based
[8] = (§4) Growth inhibition of human A549 cells by MTT assay; assay type: cell-based; conditions: A549 cells; summary of the method: as §3
[9] = test system: A549; assay: as §4; assay type: cell-based; conditions: a549; summary of the method: as §3
[10] = test system: THP-1; assay: Cytotoxicity against human THP1 cells at 10 ug/ml; assay type: cell-based
[11] = test system: THP-1; assay: Cytotoxicity against human THP1 cells at 30 ug/ml; assay type: cell-based
[12] = Growth inhibition of human THP1 cells; assay type: cell-based; conditions: THP-1 cells
[13] = (§5) Growth inhibition of human HeLa cells by MTT assay; assay type: cell-based; conditions: HeLa cells; summary of the method: as §3
[14] = test system: HeLa; assay: as §5; assay type: cell-based; conditions: hela; summary of the method: as §3
[15] = test system: Mycobacterium tuberculosis; assay: Antitubercular activity against dormant stage of Mycobacterium tuberculosis H37Ra ATCC 25177 assessed as growth inhibition at 10 ug/ml after 12 days by XRMA relative to control; assay type: functional; conditions: H37Ra ATCC 25177, 288 h
[16] = test system: Mycobacterium tuberculosis; assay: Antitubercular activity against dormant stage of Mycobacterium tuberculosis H37Ra ATCC 25177 after 12 days by XRMA; assay type: functional, organism-based; conditions: H37Ra ATCC 25177, 288 h; summary of the method: as §1

Question: For `Cc1nc(C)c(-c2nn(-c3ccc(F)cc3)cc2C2CC(c3cc(Cl)c(C)cc3O)=NN2)s1` (configuration not stated), which inhibition at 30 µg/mL [1] is on record?
Answer: 95.6%

Question: What about the MIC90 [2] of the same compound?
Answer: 8.59 µM

Question: What about the IC50 [2] of the same compound?
Answer: 1.62 µM

Question: What about the MIC90 [3] of the same compound?
Answer: 9.65 µM

Question: And the GI50 [4]?
Answer: 127 µg/mL (≈ 264 µM)

Question: What about the GI90 [5] of the same compound?
Answer: > 250 µg/mL

Question: And the inhibition at 3 µg/mL [6]?
Answer: 38.8%

Question: What about the Activity [7] of the same compound?
Answer: 9.1%

Question: And the GI50 [8]?
Answer: 146 µg/mL (≈ 302 µM)

Question: And the GI90 [9]?
Answer: > 250 µg/mL

Question: What about the Activity [10] of the same compound?
Answer: 10.66%

Question: What about the Activity [11] of the same compound?
Answer: 17.93%

Question: And the GI50 [12]?
Answer: > 30 µg/mL

Question: And the GI50 [13]?
Answer: > 250 µg/mL

Question: What about the GI90 [14] of the same compound?
Answer: > 250 µg/mL

Question: And the inhibition at 10 µg/mL [15]?
Answer: 43.5%

Question: And the IC50 [16]?
Answer: 0.52 µM

Question: With `Cc1nc(C)c(-c2nn(-c3ccc(F)cc3)cc2/C=C/C(=O)c2cc(Br)ccc2O)s1` as the compound, how does the inhibition at 30 µg/mL [1] read?
Answer: 27.5%

Question: And the MIC90 [2]?
Answer: > 30 µg/mL

Question: And the IC50 [2]?
Answer: > 30 µg/mL

Question: What about the MIC90 [3] of the same compound?
Answer: > 30 µg/mL

Question: And the GI50 [4]?
Answer: > 250 µg/mL

Question: What about the GI90 [5] of the same compound?
Answer: > 250 µg/mL

Question: What about the inhibition at 3 µg/mL [6] of the same compound?
Answer: 23.5%

Question: And the Activity [7]?
Answer: 20.41%

Question: And the GI50 [8]?
Answer: > 250 µg/mL

Question: What about the GI90 [9] of the same compound?
Answer: > 250 µg/mL

Question: And the Activity [10]?
Answer: 21.42%

Question: And the Activity [11]?
Answer: 24.98%

Question: What about the GI50 [13] of the same compound?
Answer: 4.88 µg/mL (≈ 9.79 µM)

Question: What about the GI90 [14] of the same compound?
Answer: 44.94 µg/mL (≈ 90.2 µM)

Question: What about the inhibition at 10 µg/mL [15] of the same compound?
Answer: 9%

Question: And the IC50 [16]?
Answer: > 30 µg/mL

Question: Which results are given for `Cc1ccc2oc(-c3cn(-c4ccc(F)cc4)nc3-c3sc(C)nc3C)cc(=O)c2c1`?
Answer: inhibition at 30 µg/mL [1]: 92.2%; MIC90 [2]: 1.23 µM; IC50 [2]: 0.16 µM; MIC90 [3]: 5.89 µM; GI50 [4]: > 250 µg/mL; GI90 [5]: > 250 µg/mL; inhibition at 3 µg/mL [6]: 47.8%; Activity [7]: 0.8%; GI50 [8]: > 250 µg/mL; GI90 [9]: > 250 µg/mL; Activity [10]: 2.34%; Activity [11]: 4.94%; GI50 [12]: > 30 µg/mL; GI50 [13]: > 250 µg/mL; GI90 [14]: > 250 µg/mL; inhibition at 10 µg/mL [15]: 88.6%; IC50 [16]: 1.07 µM

Question: Which inhibition at 30 µg/mL [1] does the source give for `Cc1ccc(O)c(C2=NNC(c3cn(-c4ccc(F)cc4)nc3-c3sc(C)nc3C)C2)c1` (configuration not stated) here?
Answer: 36.7%

Question: What about the MIC90 [2] of the same compound?
Answer: 33.4 µM

Question: What about the IC50 [2] of the same compound?
Answer: 11.9 µM

Question: What about the MIC90 [3] of the same compound?
Answer: 46.4 µM

Question: And the GI50 [4]?
Answer: > 250 µg/mL

Question: And the GI90 [5]?
Answer: > 250 µg/mL

Question: What about the inhibition at 3 µg/mL [6] of the same compound?
Answer: 24.8%

Question: What about the Activity [7] of the same compound?
Answer: 5.94%

Question: And the GI50 [8]?
Answer: > 250 µg/mL

Question: And the GI90 [9]?
Answer: > 250 µg/mL

Question: What about the Activity [10] of the same compound?
Answer: 10.7%

Question: And the Activity [11]?
Answer: 24.05%

Question: What about the GI50 [13] of the same compound?
Answer: > 250 µg/mL

Question: And the GI90 [14]?
Answer: > 250 µg/mL

Question: And the inhibition at 10 µg/mL [15]?
Answer: 39.7%

Question: And the IC50 [16]?
Answer: 4.31 µM

Question: For `Cc1nc(C)c(-c2nn(-c3ccc(F)cc3)cc2C2CC(c3cc(Cl)ccc3O)=NN2)s1` (configuration not stated), which inhibition at 30 µg/mL [1] is on record?
Answer: 97.2%

Question: What about the MIC90 [2] of the same compound?
Answer: 1.5 µM

Question: What about the IC50 [2] of the same compound?
Answer: 0.36 µM

Question: And the MIC90 [3]?
Answer: 2.48 µM

Question: What about the GI50 [4] of the same compound?
Answer: > 250 µg/mL

Question: What about the GI90 [5] of the same compound?
Answer: > 250 µg/mL

Question: What about the inhibition at 3 µg/mL [6] of the same compound?
Answer: 41.6%

Question: And the Activity [7]?
Answer: 7.09%

Question: And the GI50 [8]?
Answer: > 250 µg/mL

Question: What about the GI90 [9] of the same compound?
Answer: > 250 µg/mL

Question: What about the Activity [10] of the same compound?
Answer: 11.51%

Question: And the Activity [11]?
Answer: 17.04%

Question: And the GI50 [12]?
Answer: > 30 µg/mL

Question: And the GI50 [13]?
Answer: > 250 µg/mL

Question: What about the GI90 [14] of the same compound?
Answer: > 250 µg/mL

Question: What about the inhibition at 10 µg/mL [15] of the same compound?
Answer: 79.7%

Question: And the IC50 [16]?
Answer: 0.06 µM

Question: For `Cc1nc(C)c(-c2nn(-c3ccc(F)cc3)cc2/C=C/C(=O)c2c(O)cc(C)c(Cl)c2C)s1`, which inhibition at 30 µg/mL [1] is on record?
Answer: 10.1%

Question: And the MIC90 [2]?
Answer: > 30 µg/mL

Question: What about the IC50 [2] of the same compound?
Answer: > 30 µg/mL

Question: What about the MIC90 [3] of the same compound?
Answer: > 30 µg/mL

Question: And the GI50 [4]?
Answer: 35.2 µg/mL (≈ 73.1 µM)

Question: What about the GI90 [5] of the same compound?
Answer: 97.41 µg/mL (≈ 202 µM)

Question: What about the inhibition at 3 µg/mL [6] of the same compound?
Answer: 3.39%

Question: And the Activity [7]?
Answer: 13.12%

Question: And the GI50 [8]?
Answer: 33.5 µg/mL (≈ 69.4 µM)

Question: What about the GI90 [9] of the same compound?
Answer: 84.31 µg/mL (≈ 175 µM)

Question: And the Activity [10]?
Answer: 18.42%

Question: What about the Activity [11] of the same compound?
Answer: 41.43%

Question: And the GI50 [13]?
Answer: 59.3 µg/mL (≈ 123 µM)

Question: And the GI90 [14]?
Answer: 128.28 µg/mL (≈ 266 µM)

Question: And the inhibition at 10 µg/mL [15]?
Answer: 9.47%

Question: And the IC50 [16]?
Answer: > 30 µM

Question: What does the source list for `CO[C@H]1/C=C/O[C@@]2(C)Oc3c(C)c(O)c4c(O)c(c(/C=N/N5CCN(C)CC5)c(O)c4c3C2=O)NC(=O)/C(C)=C\C=C\[C@H](C)[C@H](O)[C@@H](C)[C@@H](O)[C@@H](C)[C@H](OC(C)=O)[C@@H]1C` [RIFAMPIN]?
Answer: MIC90 [3]: 0.91 µM; GI50 [4]: > 100 µg/mL; GI90 [5]: > 100 µg/mL; GI50 [8]: > 100 µg/mL; GI90 [9]: > 100 µg/mL; GI50 [13]: > 100 µg/mL; GI90 [14]: > 100 µg/mL

Question: With `Cc1nc(C)c(-c2nn(-c3ccc(F)cc3)cc2/C=C/C(=O)c2cc(Cl)cc(Cl)c2O)s1` as the compound, how does the inhibition at 30 µg/mL [1] read?
Answer: 30.5%

Question: And the MIC90 [2]?
Answer: > 30 µg/mL

Question: And the IC50 [2]?
Answer: > 30 µg/mL

Question: And the MIC90 [3]?
Answer: > 30 µg/mL

Question: And the GI50 [4]?
Answer: > 250 µg/mL

Question: What about the GI90 [5] of the same compound?
Answer: > 250 µg/mL

Question: And the inhibition at 3 µg/mL [6]?
Answer: 20.4%

Question: And the Activity [7]?
Answer: 15.71%

Question: And the GI50 [8]?
Answer: > 250 µg/mL

Question: What about the GI90 [9] of the same compound?
Answer: > 250 µg/mL

Question: And the Activity [10]?
Answer: 17.69%

Question: What about the Activity [11] of the same compound?
Answer: 49.76%

Question: What about the GI50 [13] of the same compound?
Answer: > 250 µg/mL

Question: What about the GI90 [14] of the same compound?
Answer: > 250 µg/mL

Question: What about the inhibition at 10 µg/mL [15] of the same compound?
Answer: 26.8%

Question: What about the IC50 [16] of the same compound?
Answer: > 30 µg/mL

From ChEMBL document CHEMBL4392833, “Thiazolyl-pyrazole derivatives as potential antimycobacterial agents” (Bioorg Med Chem Lett, 2019)
